Data taken from ChEMBL document CHEMBL4346736, “Anti-proliferative activity and structure-activity relationship of honokiol derivatives” (Bioorg Med Chem, 2019).
pIC50: −log10 of the molar value.

Experiments:
[1] = Partition coefficient, log P of the compound; format: physicochemical; settings: octanol/water
K562 [2] = experiment: Antiproliferative activity against human K562 cells after 48 hrs by MTT assay; format: functional, cell-based; settings: K562, 48 h
Outline: (§1)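 Cells from the Institute of Cell Biology, CAS (Shanghai), grown in RPMI-1640 with 10% FBS and 100 U/mL penicillin-streptomycin at 37 °C under 5% CO2. Cells were exposed to compounds for 48 h, and viability was read by MTT (or MTS). IC50, the concentration giving 50% inhibition, was calculated by the Logit method. Data are representative of 3 independent experiments.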

A549 = experiment: Antiproliferative activity against human A549 cells after 48 hrs by MTT assay; format: functional, cell-based; settings: A549, 48 h; outline: as §1
HepG2 [3] = experiment: Antiproliferative activity against human HepG2 cells after 48 hrs by MTT assay; format: functional, cell-based; settings: HepG2, 48 h; outline: as §1
HepG2 [4] = experiment: Antiproliferative activity against human HepG2 cells after 72 hrs by MTT assay; format: functional, cell-based; settings: HepG2, 72 h
HCT-116 = experiment: Antiproliferative activity against human HCT116 cells after 72 hrs by MTT assay; format: functional, cell-based; settings: HCT-116, 72 h
NCI-H1975 = experiment: Antiproliferative activity against human NCI-H1975 cells after 72 hrs by MTT assay; format: functional, cell-based; settings: NCI-H1975, 72 h
HepG2 [5] = experiment: Antiproliferative activity against human HepG2 cells; format: functional, cell-based; outline: as §1
K562 [6] = experiment: Antiproliferative activity against human K562 cells; format: functional, cell-based; outline: as §1

| Compound | logP [1] | also measured |
| --- | --- | --- |
| C/C=C/c1ccc(O)c(-c2cc(/C=C/C)ccc2O)c1 | 5.36 |  |
| C=CCc1cc(O)c(O)c(-c2cc(CC=C)cc(O)c2O)c1 | 3.76 |  |
| C=CCc1cccc(-c2cccc(CC=C)c2O)c1O | 4.75 |  |
| C=CCc1ccc(O)c(-c2ccc(OCC)c(CC=C)c2)c1 | 5.45 |  |
| C=CCc1ccc(OCC)c(-c2ccc(O)c(CC=C)c2)c1 | 5.66 |  |
| C=CCc1cc(C=O)c(OC)c(-c2ccc(O)c(CC=C)c2)c1 | 5 |  |
| C=CCc1cc(C=O)c(OC)c(-c2ccc(OC)c(CC=C)c2)c1 | 5.07 |  |
| C=CCc1cc(C=O)c(OCC)c(-c2ccc(OCC)c(CC=C)c2)c1 | 5.82 |  |
| C=CCc1cc(CO)c(O)c(-c2ccc(O)c(CC=C)c2)c1 | 4.27 |  |
| C=CCc1cc(CO)c(O)c(-c2cc(CO)c(O)c(CC=C)c2)c1 | 3.33 |  |
| C=CCc1ccc(OC)c(-c2cc(CC=C)ccc2OC)c1 | 5.35 |  |
| Oc1ccccc1-c1ccccc1O | 3.2 |  |
| C=CCc1cc(Br)c(O)c(-c2ccc(OC)c(CC=C)c2)c1 | 5.81 |  |
| C=CCc1cc(-c2ccc(OC)c(CC=C)c2)c(O)c(-c2ccc(OC)c(CC=C)c2)c1 | 7.61 |  |
| C=CCc1cc(-c2ccc(OC)c(CC=C)c2)ccc1O | 5.28 |  |
| C=CCc1cc(-c2cccc(CC=C)c2O)ccc1OC | 5.05 |  |
| C=CCc1ccc(O)c(-c2cccc(CC=C)c2O)c1 | 4.77 |  |
| C=CCc1cc(C(C)(C)c2ccc(O)c(CC=C)c2)ccc1O | 5.8 |  |
| C=CCc1cc(C2(c3ccc(O)c(CC=C)c3)CCCCC2)ccc1O | 6.97 |  |
| C=CCc1cc(C(=C(Cl)Cl)c2ccc(O)c(CC=C)c2)ccc1O | 6.17 |  |

| Compound | logP [1] | also measured |
| --- | --- | --- |
| C=CCc1cc(C(c2ccc(O)c(CC=C)c2)c2ccccn2)ccc1O | 5.41 |  |
| C=CCc1cc(/C(CC)=C(\CC)c2ccc(O)c(CC=C)c2)ccc1O | 6.74 |  |
| C=CCc1cc(-c2ccc(O)c(CC=C)c2)ccc1O | 5.21 |  |
| C=CCc1cc(Cc2ccc(O)c(CC=C)c2)ccc1O | 5.38 |  |
| CCCc1ccc(O)c(-c2cc(CCC)ccc2O)c1 | 5.76 |  |
| CCCc1ccc(O)c(-c2ccc(O)c(CCC)c2)c1 | 5.97 | pIC50 (K562 [2]): 4.74; pIC50 (A549): 4.52; pIC50 (HepG2 [3]): 4.51 |
| C=CCc1cc(-c2cccc(CC=C)c2O)ccc1O | 4.98 |  |
| COc1ccc(-c2cc(/C=C/C=O)ccc2O)cc1/C=C/C=O | 4.34 |  |
| C=CCc1ccc(O)c(-c2ccc(O)c(CC(O)CO)c2)c1 (stereo unspecified) | 3.08 | pIC50 (K562 [2]): 4.00; pIC50 (A549): 4.04; pIC50 (HepG2 [3]): 4.60 |
| C=CCc1cc(/C=N\C2CCCCC2)c(O)c(-c2ccc(O)c(CC=C)c2)c1 | 6.67 |  |
| C=CCc1ccc(O)c(-c2ccc(O)c(CC(O)COC)c2)c1 (stereo unspecified) | 3.7 | pIC50 (HepG2 [4]): < 4.40; pIC50 (HCT-116): < 4.40; pIC50 (NCI-H1975): < 4.40 |
| C=CCc1cc(CN2CCOCC2)c(O)c(-c2cc(CC=C)c(O)c(CN3CCOCC3)c2)c1 | 3.95 | pIC50 (HepG2 [5]): < 4.40; pIC50 (K562 [6]): < 4.40 |
| O=Cc1ccc(O)c(-c2ccc(O)c(CC3CO3)c2)c1 (stereo unspecified) | 3.16 | pIC50 (HepG2 [4]): < 4.40; pIC50 (HCT-116): < 4.40; pIC50 (NCI-H1975): < 4.40 |
| C=CCc1cc(CN2CCC(O)CC2)c(O)c(-c2cc(CC=C)c(O)c(CN3CCC(O)CC3)c2)c1 | 2.31 | pIC50 (HepG2 [5]): < 4.40; pIC50 (K562 [6]): 4.59 |
| C=CCc1ccc(O)c(-c2ccc3oc(C)cc3c2)c1 | 4.79 | pIC50 (K562 [2]): 4.17; pIC50 (A549): 4.15; pIC50 (HepG2 [3]): 3.97 |
| C=CCc1cc(NC(=O)CCl)c(O)c(-c2cc(CC=C)c(O)c(NC(=O)CCl)c2)c1 | 4.22 | pIC50 (K562 [2]): 4.67; pIC50 (A549): 4.53; pIC50 (HepG2 [3]): 4.72 |
| CCCc1ccc(O)c(-c2ccc3oc(C)cc3c2)c1 | 5.27 | pIC50 (K562 [2]): 4.13; pIC50 (A549): 4.21; pIC50 (HepG2 [3]): 4.05 |
| C=CCc1cc(CN2CCSCC2)c(O)c(-c2cc(CC=C)c(O)c(CN3CCSCC3)c2)c1 | 5.03 | pIC50 (HepG2 [5]): < 4.40; pIC50 (K562 [6]): < 4.40 |
| C=CCc1cc(/C=N\CCCCCC)c(O)c(-c2ccc(O)c(CC=C)c2)c1 | 7.22 |  |
